The series in a line: Toxicity liver stage against HepG2, at 10uM. It is filed as cell-based. Also noted: test concentration 10 uM, cell line HepG2-A16-CD81EGFP. To be noted: human, HepG2-A16-CD81EGFP cells; read-out: INHIBITION
The procedure, abridged:
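Uninfected HepG2-A16-CD81EGFP cells, 3 × 10^3 per well, 1536-well, plated on prespotted compound at 10 μM final, parasite-free screening media added to match infected plates; puromycin 10 μM positive, DMSO 0.5% negative; run in parallel with 48 h PbLuc assay at 37 °C, 5% CO2; viability by CellTiter-Glo luminescence, normalized to controls.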

Our source for the cytotoxicity values is ChEMBL document CHEMBL4513216, “Probing the Open Global Health Chemical Diversity Library for Multistage-Active Starting Points for Next-Generation Antimalarials” (ACS Infect Dis, 2020).

The structures appear in SMILES notation.

As to `O=C1CCOC[C@]2(CN(Cc3ccccc3)C[C@H]2c2ccccc2F)N1`, the cytotoxicity at 10 µM was -1.02%.

As for `CC(C)(C)Cc1noc2ncc(C(=O)N3CCSCC3)cc12`, the cytotoxicity at 10 µM was -0.779%.

Consider `CN(Cc1ncnn1C)C(=O)CCCn1ccc2cc(Cl)ccc21`, for which the cytotoxicity at 10 µM stood at 14.7%.

Regarding `CCOc1ccc(NC(=O)c2[nH]c(C)cc2C)cc1CO`, the cytotoxicity at 10 µM was found to be 21.3%.

Consider `COCCN1CCCC2(CCN(Cc3noc(C4CCCC4)n3)C2)C1=O` (configuration not stated), for which the cytotoxicity at 10 µM was 3.96%.

Turning to `Cc1cn2c(n1)CCC(NC(=O)c1cc(Br)cn1C)C2` (configuration not stated), the cytotoxicity at 10 µM worked out at 3.18%.

`O=C(CCn1ccc2ncccc2c1=O)N1CCCC1`: the cytotoxicity at 10 µM is -1.93%.

As for `Cn1cnnc1C1CCN(C(=O)c2cc3c(s2)CCC3)CC1`, the cytotoxicity at 10 µM was -10%.

Consider `O=C(NCC1(c2ccc(F)cc2)CCC1)N1CCC2(C1)OCCO2`, for which the cytotoxicity at 10 µM was 2.58%.

Turning to `Cc1nc(C2CCCN(C(=O)C3=NN(C(C)C)C(=O)CC3)C2)no1` (configuration not stated), the cytotoxicity at 10 µM was -3.32%.

For `CCn1nc(C)cc1C(=O)N1C[C@@H]2C[C@@H](c3nnc(C)[nH]3)O[C@@H]2C1`, the cytotoxicity at 10 µM was -1.87%.

With `O=C(NCc1csc(Br)c1)c1ccncc1`, the cytotoxicity at 10 µM worked out at 4.38%.

`CN1CCCC1c1cccc(Cc2ccc(F)cc2)n1` (configuration not stated): the cytotoxicity at 10 µM stood at 4.3%.

In the case of `COc1cc(C(=O)NC(C)(C)CN2CCN(C)CC2)c2ccccc2n1`, the cytotoxicity at 10 µM was -1.41%.

Take `Cc1cc(C)n(CC2CCCN2C(=O)c2ccc(N(C)C)nn2)n1` (configuration not stated): the cytotoxicity at 10 µM worked out at 1.53%.

For `CCc1nc2n(n1)CC(NCc1nc(C)c(C)o1)CC2` (configuration not stated), the cytotoxicity at 10 µM was -11%.

For `O=C1CSC(c2ccc(O)cc2)c2sccc2N1` (configuration not stated), the cytotoxicity at 10 µM turned out to be 5.31%.

Turning to `COc1cc(C2c3c(n[nH]c3C)N=C3COC(=O)C32)cc2c1OCO2` (configuration not stated), the cytotoxicity at 10 µM was 87.7%.

Take `CC(Nc1ccc(Br)cc1)c1nc(C2CC2)no1` (configuration not stated): the cytotoxicity at 10 µM was determined as 6.27%.

Turning to `O=C(c1cn(CCN2CCCCC2)nn1)N1CCSCC1`, the cytotoxicity at 10 µM was 2.34%.

Turning to `Cc1nn(C)c2cnn(CC(=O)NCc3ccc4c(c3)OCO4)c12`, the cytotoxicity at 10 µM stood at 4.45%.

For the compound `CC(C)(C)c1nc(CN2CCCC(c3noc(C4CC4)n3)C2)no1` (configuration not stated), the cytotoxicity at 10 µM was -14.4%.

Take `O=C(c1ccc(C2CCCN2)s1)N1CCN(C(=O)N2CCOCC2)CC1` (configuration not stated): the cytotoxicity at 10 µM was 0.106%.

With `Cc1cc(NCC2CCCCC2)n2ncnc2n1`, the cytotoxicity at 10 µM is -2.1%.

For the compound `O=C(Cc1cccnc1)N1CC(Cc2nccc3cc[nH]c23)C1`, the cytotoxicity at 10 µM is 4.87%.

With `CNC(=O)c1cc2c(nc1NCC1CC1)CCNCC2`, the cytotoxicity at 10 µM is -0.966%.

Consider `OCCn1nccc1C1CCN(CCOc2ccccc2Cl)CC1`, for which the cytotoxicity at 10 µM is -5.04%.

Take `Cc1ccccc1C(CNC(=O)CSc1nnc(N)s1)N(C)C` (configuration not stated): the cytotoxicity at 10 µM turned out to be 12%.

For the compound `Cc1cc(NCCN2CCNC2=O)nc2cc3c(cc12)CCC3`, the cytotoxicity at 10 µM amounted to 2.97%.

With `CC(C)(NC(=O)c1cnc(C(C)(C)C)s1)C(N)=O`, the cytotoxicity at 10 µM is -4.04%.

For the compound `CNC(=O)N1CCC2(CC1)c1ncc(-c3cccc(F)c3)n1CCN2C`, the cytotoxicity at 10 µM worked out at 7.97%.

Regarding `CCN(C)CC1CCN(S(=O)(=O)c2cc(C)c(F)cc2Cl)C1` (configuration not stated), the cytotoxicity at 10 µM was -8.38%.

With `O=C([C@H]1C[C@H]2OCC[C@H]2N(C(=O)c2ccncc2)C1)N1CCCC1`, the cytotoxicity at 10 µM stood at 4.76%.

On to `COC(=O)N1CCc2ccccc2C1C(=O)NCC(F)(F)F` (configuration not stated), for which the cytotoxicity at 10 µM was -2.96%.

As for `CC(C)Cc1cc(NC(=O)c2ccccc2F)n(C)n1`, the cytotoxicity at 10 µM is -6.48%.

Regarding `O=C(CCn1cncn1)N1C[C@@H]2CC[C@H]1CN(Cc1cccnc1)C2`, the cytotoxicity at 10 µM came to 7.39%.

With `COCCO[C@H]1CCN(C(=O)c2ccc[nH]2)[C@H]1Cc1ccncc1`, the cytotoxicity at 10 µM was -5.46%.

In the case of `Cc1ncc(-c2ccnc(SCCN(C)C)n2)c(-c2ccco2)n1`, the cytotoxicity at 10 µM is -7.25%.

For the compound `CC(C)OC(=O)N1CCC(Cc2ccc(C(=O)O)cc2)C1` (configuration not stated), the cytotoxicity at 10 µM stood at 3.38%.

Turning to `Cc1cc(CN2C[C@@H]3CC[C@H]2CN(C2Cc4ccccc4C2)C3)on1`, the cytotoxicity at 10 µM was determined as 1.58%.

In the case of `Cc1cncnc1C1CCN(CCO)CC1`, the cytotoxicity at 10 µM is -7.26%.

Regarding `Cn1nc2c(c1NC(=O)c1cccs1)CCC2`, the cytotoxicity at 10 µM is 6.16%.

For `c1nc(CCNc2nc(C3CC3)nc3c2CCNCC3)c[nH]1`, the cytotoxicity at 10 µM is -130%.

Turning to `Nc1cc(-c2ccc(C(=O)O)cc2O)c2cc[nH]c2n1`, the cytotoxicity at 10 µM is 10.3%.

Take `Cn1cnc2c1CCN(Cc1nc(Cc3ccccc3)no1)C2`: the cytotoxicity at 10 µM was -7.99%.

`O=C1OC2(CCNCC2)CN1CC(=O)N1CCCC1c1ccco1` (configuration not stated): the cytotoxicity at 10 µM was -14.6%.

In the case of `CC(=O)NCCc1ccc(S(=O)(=O)N(C)C(C)CC(C)C)s1` (configuration not stated), the cytotoxicity at 10 µM is -1.88%.

For `Cc1nc(C)n(CC2CCCN2Cc2cccc3c2OCCO3)n1` (configuration not stated), the cytotoxicity at 10 µM was -3.33%.

For `Cc1ccc(-c2nc(CN(Cc3ccco3)C3CCS(=O)(=O)C3)cs2)o1` (configuration not stated), the cytotoxicity at 10 µM was found to be 10.3%.

As for `Cc1ncsc1C(=O)N(C)Cc1ccc(Br)o1`, the cytotoxicity at 10 µM was -39.3%.

On to `OCCNc1nccc(-c2c[nH]nc2-c2ccco2)n1`, for which the cytotoxicity at 10 µM was -6.47%.

With `c1cc2nc(C3CCNCC3)nn2cc1NC1CCC1`, the cytotoxicity at 10 µM was -98.8%.

With `Cc1nc(CN2CCC3(CCN(c4ncc(F)cn4)C3)C2=O)cs1` (configuration not stated), the cytotoxicity at 10 µM was 3.61%.

As for `COCc1cc(NCc2ccccc2OC)ncn1`, the cytotoxicity at 10 µM came out at 7.69%.

With `CC(C)n1cnc2c(-c3cccnc3)nc(C3CCNCC3)cc21`, the cytotoxicity at 10 µM is -114%.

Turning to `c1cc(CNCCc2cn3ccccc3n2)c2c(c1)OCCCO2`, the cytotoxicity at 10 µM amounted to 15.2%.

For `Cc1cc(-c2cnc(N3CCNC(=O)C3)nc2-c2ccoc2C)on1`, the cytotoxicity at 10 µM was -25.5%.

For `CCc1ncc(C(=O)c2ccc(OC)cc2)n1C`, the cytotoxicity at 10 µM is 14.5%.

Regarding `CC(=O)N1CCCC1c1cc(N2CCN(C3CCCC3)CC2)cc(C)n1` (configuration not stated), the cytotoxicity at 10 µM is 1.18%.

`NC(=O)N1CCCCCC1C1CCN(c2nccc(C(F)(F)F)n2)CC1` (configuration not stated): the cytotoxicity at 10 µM is 4.82%.

`COCCN(Cc1cccc(C#N)c1)Cc1nnsc1Cl`: the cytotoxicity at 10 µM was found to be 7.96%.

`O=C(c1ccc2[nH]ccc2c1)N1Cc2nc(CN3CCCC3)oc2C1`: the cytotoxicity at 10 µM is 6.98%.

`Cc1cnc(C)c(N2CCN(Cc3ccc(-c4cc[nH]n4)o3)CC2)n1`: the cytotoxicity at 10 µM was -5.01%.

Regarding `Cn1nc(C(=O)N2CCCC2)c2c1CN(CC1CCOCC1)C2`, the cytotoxicity at 10 µM was -2.51%.

With `Cc1noc(NCc2cc(F)ccc2F)n1`, the cytotoxicity at 10 µM was -4.86%.

As for `CNS(=O)(=O)c1ccc(CN2CCN(Cc3ncccc3C)CC2)cc1`, the cytotoxicity at 10 µM was found to be 8.41%.

As for `COc1ccc(Oc2nccc3occc23)cc1CN1CCCC1`, the cytotoxicity at 10 µM was -24.6%.

As to `OC1(Cn2ccc3ncccc32)CCN(Cc2cccnc2)CC1`, the cytotoxicity at 10 µM amounted to 5.72%.

`COc1ccc(C(=O)NCCCNc2ccc(C(F)(F)F)cn2)cc1`: the cytotoxicity at 10 µM was -3.87%.

For `Cc1nc(C)n(CC2CCCN2CC(=O)Nc2ccnn2C(C)C)n1` (configuration not stated), the cytotoxicity at 10 µM was -14%.

`COCCN1C[C@H]2[C@@H](C1)N(Cc1ccc(C)o1)CC[C@H]2OC`: the cytotoxicity at 10 µM is -8.34%.

In the case of `O=c1[nH]c2cc(S(=O)(=O)N3CCC(c4ccsc4)CC3)ccc2o1`, the cytotoxicity at 10 µM was -9.69%.
